Data taken from ChEMBL document CHEMBL1156358, “Inhibition of leukocyte functions by the alkaloid isaindigotone from Isatis indigotica and some new synthetic derivatives” (J Nat Prod, 2001).
Active and inactive are the calls of the source. No cut-off for these calls is given here.

Assays:
RAW264.7 [1] = assay: Antiinflammatory activity against LPS-stimulated mouse RAW264.7 cells assessed as nitrite accumulation after 20 hrs by fluorimetry; type: functional, cell-based; conditions: RAW264.7, 20 h
Procedure, shortened: (§1)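 Mouse RAW 264.7 cells (2×10^6/mL) in DMEM plus 10% FBS were stimulated for 20 h with E. coli LPS (1 µg/mL), with compound or 1% v/v methanol vehicle. Nitrite in 10 µL supernatant was read fluorometrically after 10 min in the dark with 2,3-diaminonaphthalene (0.05 mg/mL in 0.62 M HCl). Single-point tests used 10 µM, given as mean ± SEM (n = 9-12). IC50s carry 95% confidence limits.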

RAW264.7 [2] = assay: Antiinflammatory activity against LPS-stimulated mouse RAW264.7 cells assessed as PGE2 accumulation at 10 uM after 20 hrs by RIA relative to control; type: functional
Procedure, shortened: (§2)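 RAW 264.7 mouse macrophages (2×10^6/mL) in DMEM with 10% foetal bovine serum were stimulated with E. coli LPS (1 µg/mL) for 20 h alongside compound or vehicle (methanol, 1% v/v). Supernatant PGE2 was measured by radioimmunoassay. Single-point tests used 10 µM, reported as mean ± SEM (n = 9-12) against vehicle-treated stimulated cells. IC50 values carry 95% confidence limits.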

RAW264.7 [3] = assay: Antiinflammatory activity against LPS-stimulated mouse RAW264.7 cells assessed as PGE2 accumulation after 20 hrs by RIA; type: functional, cell-based; conditions: RAW264.7, 20 h; procedure, shortened: as §2
[4] = Cytotoxicity against human neutrophils at 10 uM by MTT assay; type: cell-based; conditions: neutrophil
Neutrophil [5] = assay: (§3) Antioxidant activity against hypoxanthine / xanthine oxidase system-stimulated superoxide radical generation in human neutrophils; type: functional, cell-based
[6] = Antioxidant activity against 12-O-tetradecanoylphorbol-13-acetate-stimulated superoxide radical generation in human neutrophils assessed as chemiluminescence unit per 10^6 cells at 10 uM; type: functional, Neutrophil; set-up: unit not given here
Procedure, shortened: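 Human neutrophils (2.5×10^6 cells/mL) were loaded with luminol (40 µM) and stimulated with TPA (1 µM) for 7 min. Chemiluminescence was recorded, with compounds at 10 µM. Controls were stimulated cells given vehicle. Data are mean ± SEM.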

RAW264.7 [7] = assay: Antiinflammatory activity against LPS-stimulated mouse RAW264.7 cells assessed as nitrite accumulation at 10 uM after 20 hrs by fluorimetry relative to control; type: functional; procedure, shortened: as §1
[8] = target: T1, Polyunsaturated fatty acid 5-lipoxygenase (Homo sapiens) (UniProt P09917); assay: Inhibition of 5LO-mediated LTB4 production in calcium ionophore A23187-stimulated human neutrophils at 10 uM by RIA
T1 sequence (whole entry): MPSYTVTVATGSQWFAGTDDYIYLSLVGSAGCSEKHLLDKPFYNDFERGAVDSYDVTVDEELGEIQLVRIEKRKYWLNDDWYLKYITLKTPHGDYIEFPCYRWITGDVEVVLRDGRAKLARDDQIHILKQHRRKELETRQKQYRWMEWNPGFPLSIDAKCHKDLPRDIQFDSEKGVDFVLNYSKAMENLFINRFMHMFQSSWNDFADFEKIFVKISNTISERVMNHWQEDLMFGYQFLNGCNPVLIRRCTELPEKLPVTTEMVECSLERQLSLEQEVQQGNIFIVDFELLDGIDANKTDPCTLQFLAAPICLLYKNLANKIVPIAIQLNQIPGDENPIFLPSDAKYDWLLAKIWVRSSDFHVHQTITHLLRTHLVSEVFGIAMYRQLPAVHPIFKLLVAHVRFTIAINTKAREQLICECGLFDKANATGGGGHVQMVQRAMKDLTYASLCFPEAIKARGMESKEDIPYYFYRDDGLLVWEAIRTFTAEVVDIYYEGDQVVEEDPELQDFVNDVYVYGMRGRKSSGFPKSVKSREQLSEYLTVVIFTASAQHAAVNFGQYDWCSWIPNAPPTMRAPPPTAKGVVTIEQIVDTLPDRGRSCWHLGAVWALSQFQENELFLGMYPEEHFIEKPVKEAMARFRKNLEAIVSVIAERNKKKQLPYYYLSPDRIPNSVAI

[9] = Antioxidant activity in cytochalasin B and fMLP-stimulated human neutrophils assessed as inhibition of p-nitrophenol-induced elastase activity at 10 uM
[10] = target: T1, Polyunsaturated fatty acid 5-lipoxygenase (Homo sapiens); assay: (§4) Inhibition of 5LO-mediated LTB4 production in human neutrophils by RIA
[11] = target: T2, Polyunsaturated fatty acid 5-lipoxygenase (Homo sapiens, UniProt P09917); assay: as §4
T2 sequence (P09917 whole entry): T1 sequence (whole entry)

[12] = (§5) Antioxidant activity against 12-O-tetradecanoylphorbol-13-acetate-stimulated superoxide radical generation in human neutrophils; type: functional, cell-based; conditions: Neutrophil
Neutrophil [13] = assay: as §5; type: functional, cell-based
[14] = as §3; type: functional, cell-based; conditions: Neutrophil

Row | IC50 (RAW264.7 [1]) | IC50 (RAW264.7 [3]) | Activity [8] | Activity [10] | IC50 [11] | IC50 [12] | IC50 [14] | Structure (SMILES) | Activity (RAW264.7 [2]) | Activity [4] | Activity (Neutrophil [5]) | Activity [6] | Activity (RAW264.7 [7]) | Activity [9] | Activity (Neutrophil [13])
1 | > 10 µM | > 10000 nM | 55.9 ng/mL |  |  |  |  | O=c1c2ccccc2nc2n1CC/C2=C\c1ccc(O)cc1 | 15.4 ng/mL | Non-toxic | inactive | 3269.2 | 429.8 ng/mL | 16.9 nmol/mL | 
2 | 4.2 µM | 200 nM | 13.5 ng/mL | Dose-dependent effect | 600 nM |  |  | COc1cc(/C=C2\CCn3c2nc2ccccc2c3=O)cc(OC)c1OC(C)=O | 6.7 ng/mL | Non-toxic | inactive | 2486.9 | 143.4 ng/mL | 18.6 nmol/mL | 
3 | > 10 µM | 80 nM | 58.9 ng/mL |  |  |  |  | O=c1c2ccccc2nc2n1CC/C2=C\c1ccc(F)cc1 | 5.7 ng/mL | Non-toxic | inactive | 3221.7 | 438 ng/mL | 19.7 nmol/mL | 
4 | > 10 µM | > 10000 nM | 4.2 ng/mL | Dose-dependent effect | 40 nM | 41.8 nM | 42.2 nM | COc1cc(/C=C2\CCn3c2nc2ccccc2c3=O)cc(OC)c1O [ISAINDIGOTONE] | 20.3 ng/mL | Non-toxic |  | 570.6 | 459.3 ng/mL | 19.3 nmol/mL | Dose-dependent effect
5 | > 10 µM |  | 61.6 ng/mL |  |  |  |  | O=c1c2ccccc2nc2n1CC/C2=C\c1ccccc1 | 4.8 ng/mL | Non-toxic | inactive | 2960.4 | 337.1 ng/mL | 19.1 nmol/mL | 
6 | > 10 µM | 2.1 nM |  |  |  |  |  | CS(=O)(=O)Nc1ccc([N+](=O)[O-])cc1OC1CCCCC1 [NS-398] | 3.7 ng/mL |  |  |  |  |  | 
7 | > 10 µM | > 10000 nM | 58.4 ng/mL |  |  |  |  | COc1cc(/C=C2\CCn3c2nc2ccccc2c3=O)cc(OC)c1 | 14.8 ng/mL | Non-toxic | inactive | 4150.7 | 437.2 ng/mL | 16.8 nmol/mL | 
8 | 0.3 µM | > 10000 nM |  |  |  |  |  | CC(=N)NCc1cccc(CN)c1 [1400W] |  |  |  |  | 11.6 ng/mL |  | 
9 | > 10 µM | > 10000 nM | 57.9 ng/mL |  |  |  |  | O=c1c2ccccc2nc2n1CC/C2=C\c1ccc(C(F)(F)F)cc1 | 15.6 ng/mL | Non-toxic | inactive | 4101.1 | 448 ng/mL | 19.3 nmol/mL | 
10 | 1.8 µM |  | 59.8 ng/mL |  |  |  |  | CC(=O)Oc1ccc(/C=C2\CCn3c2nc2ccccc2c3=O)cc1 | 9.9 ng/mL | Non-toxic | inactive | 2636.4 | 151.2 ng/mL | 19.2 nmol/mL | 
11 |  |  | 4.5 ng/mL |  |  |  |  | CCn1c(=O)ccc2cc(COc3cc(F)cc(C4(OC)CCOCC4)c3)ccc21 |  |  |  |  |  |  | 
